Screens as filed in PubChem.
An excerpt weighted towards active compounds, which were near 0.79% of everything screened.
bIAP act: intestinal alkaline phosphatase (bovine) activation; purified bovine IAP, CDP-star luminescence, 30 min; active compounds read high; fold of DMSO-control signal, blank-subtracted; hit rate 0.17% among 200,000; activation factor at 20 µM;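 active means activation factor of 2 or more at 20 µM, a signal rise over negative controls twice the positive control's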
hIAP activ: increases human intestinal alkaline phosphatase activity; activation factor at 10 µM; purified human IAP, CDP-Star luminescence, 30 min; active compounds read high; 1 = vehicle-only enzyme, 0 = enzyme-free background; P09923; hit rate 0.16% among 330,000; AID 2524;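 active means activation factor of the enzyme at least 2-fold when tested at 20 µM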
Target sequence (P09923 whole entry, looked up): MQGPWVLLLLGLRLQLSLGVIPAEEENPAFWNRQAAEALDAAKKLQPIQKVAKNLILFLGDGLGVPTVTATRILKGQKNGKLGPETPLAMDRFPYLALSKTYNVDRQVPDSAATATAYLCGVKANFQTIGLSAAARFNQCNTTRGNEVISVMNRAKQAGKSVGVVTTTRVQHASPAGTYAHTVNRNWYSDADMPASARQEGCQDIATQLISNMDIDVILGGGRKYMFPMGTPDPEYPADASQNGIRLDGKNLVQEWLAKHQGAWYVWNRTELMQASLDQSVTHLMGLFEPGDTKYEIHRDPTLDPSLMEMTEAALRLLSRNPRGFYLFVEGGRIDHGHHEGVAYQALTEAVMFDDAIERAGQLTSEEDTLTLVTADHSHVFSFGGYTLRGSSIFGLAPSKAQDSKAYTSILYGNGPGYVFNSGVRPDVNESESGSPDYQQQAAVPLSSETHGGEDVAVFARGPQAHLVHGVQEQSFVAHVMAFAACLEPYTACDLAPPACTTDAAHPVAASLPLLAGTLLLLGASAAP
bIAP inhibitor: intestinal alkaline phosphatase (bovine) inhibition; purified bovine IAP, CDP-star luminescence, 30 min; inhibition, % at 20 µM; 190,000 tested, under 10 active; AID 1019;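 active means over 50% inhibition of intestinal alkaline phosphatase at 20 µM in the single-dose screen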
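Incubation: 30 min reaction at room temperature / Material: purified bovine intestinal alkaline phosphatase (IAP) enzyme / Input: enzyme at 1/65,000,000 dilution / Dosing: 20 µM single dose / Signal: CDP-star luminescence signal / Reagent: CDP-star chemiluminescent phosphatase substrate, 30 µM final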
hIAP block: blocks human intestinal alkaline phosphatase. hit rate 0.12% among 330,000. purified IAP, CDP-Star luminescence, 30 min. inhibition, % at 10 µM;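 active means inhibition reaching a set limit with compound at 10 µM in the primary screen, cut at about 35% in these data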
mIAP block: mouse IAP inhibition; hit rate 0.2% among 330,000; inhibition, % at 10 µM; purified mouse IAP, CDP-Star luminescence, 30 min;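 active means inhibition of at least 40% at 10 µM in the primary screen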
mIAP act: mouse IAP activation. muIAP, CDP-Star luminescence, 30 min; active compounds read high; 1 = vehicle-only enzyme signal, 0 = enzyme-free wells. activation factor at 10 µM. hit rate 0.24% among 330,000;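 active means activation factor of at least 2 at 20 µM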
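Assay system: mouse IAP enzyme; reagent: chemiluminescent substrate CDP-Star; dosing: test compounds delivered from DMSO solution; schedule: 30 min at room temperature; measured by: luminescence from enzymatic CDP-Star hydrolysis; controls: DMSO-only wells and no-enzyme negative control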
Numbers stand for hits; n = inactive; x = no result shown.

SMILES	bIAP act	hIAP activ	bIAP inhibitor	hIAP block	mIAP block	mIAP act
COCCNC(=O)/C=C/c1c(Cl)cccc1Cl	n	n	n	35	n	n
CC(=O)OCCCNc1cc(SCc2ccco2)c2nonc2c1[N+](=O)[O-]	n	n	n	n	50	n
COc1ccc(N2C3=C(CC4=C2CCCC4=O)C(=O)CCC3)cc1	n	n	n	n	46	n
CCOc1ccc(S(=O)(=O)Nc2cccc(C(=O)NCC3CCCO3)c2)cc1 (stereo unspecified)	x	n	x	n	n	n
Cc1ccc(NC(=O)Cc2csc(-c3ccccc3)n2)cc1F	n	n	n	36	n	n
COc1ccccc1-c1cc(C(=O)N2CCN(S(=O)(=O)c3ccc(C)cc3)CC2)[nH]n1	x	n	x	n	n	2.3
Cc1nc(SCC(=O)NC(=O)NC2CCCCC2)nc(C)c1C	n	n	n	n	n	n
N#Cc1ccsc1NC(=O)CN1CCN(S(=O)(=O)c2ccccc2C(F)(F)F)CC1	n	n	n	n	n	n
CN1CCS/C1=C\C=C1/SC(=S)N(CC(=O)O)C1=O	n	x	x	x	x	x
CCOC(=O)c1ccc(NC(=S)NCCc2ccccc2F)cc1	n	n	n	n	n	2.24
O=c1c(O[C@@H]2O[C@H](CO)[C@H](O)[C@H](O)[C@H]2O)c(-c2ccc(O)c(O)c2)oc2cc(O)cc(O)c12	n	x	n	x	x	x
CN=C(Nc1ccc(C(=O)OC)s1)c1ccc(Cl)cc1	n	n	n	n	n	n
O=C(COC(=O)/C=C/c1ccc([N+](=O)[O-])cc1)NCc1cccs1	x	n	x	n	n	n
CCOc1ccc(CCNC(=O)c2ccc3c(c2)NC(=O)C2CCCN32)cc1OCC (stereo unspecified)	x	n	x	n	n	2
O=C(Nc1cccc(Cl)c1)NC1(C(=O)NCc2cccs2)CCCCC1	n	n	n	n	n	2.21
COc1ccc(OC)c(S(=O)(=O)N2CCC(C(=O)Nc3cccc(C(F)(F)F)c3)CC2)c1	n	n	n	n	n	2.6
O=C(CC1Nc2cccc3cccc(c23)NC1=O)Nc1ccccc1 (stereo unspecified)	n	n	n	n	n	n
Cc1ccc(NC(=O)NCCCc2ccccc2)cc1	n	n	n	n	n	2.17
CC(NC(=S)Nc1ccc(OC(F)F)c(Cl)c1)C(C)(C)C (stereo unspecified)	n	n	n	n	n	3.5
Cc1ccnc(Nc2nc(-c3ccc(O)c(O)c3)cs2)c1	x	n	x	n	n	n
O=C1/C(=C/c2cccc([N+](=O)[O-])c2)Oc2cc(O)ccc21	x	n	x	n	n	n
CC1=Nc2ccccc2N=C(NC(=O)CSC(=S)N2CCCCC2)C1c1ccccc1 (stereo unspecified)	x	n	x	n	n	n
Cn1cccc1CC(=O)NNC(=S)Nc1ccc(Cl)cc1	n	2.1	n	n	n	n
S=C(NCc1ccccc1)Nc1ccc(Oc2ccccc2)cc1	x	n	x	n	n	3.77
COc1cccc(NC(=S)NC(=O)/C=C/c2ccco2)c1	x	n	x	n	n	n
SMILES	bIAP act	hIAP activ	bIAP inhibitor	hIAP block	mIAP block	mIAP act
COCCn1cnnc1SCC(=O)Nc1sc2c(c1C#N)CCC2	x	n	x	n	n	n
CC1Cc2cc(/C(O)=C3/C(=O)C(=O)N(CCCn4ccnc4)C3c3ccc(Br)cc3)ccc2O1 (stereo unspecified)	x	n	x	n	n	n
O=C(Nc1ccc(Br)cc1)Nc1ccccc1F	n	n	n	n	n	2.2
CCOC(=O)C1Oc2ccccc2C(c2cccc3ccccc23)=C1C(=O)OC (stereo unspecified)	x	x	x	x	n	n
COc1ccc(OC)c(NC(=O)C2CCN(Cc3cnn(-c4ccccc4)c3-n3cccc3)CC2)c1	n	n	n	n	n	n
OCc1nc2ccccc2n1CCCOc1ccc(Br)cc1	2.9	n	n	n	n	n
CCN(CC(=O)Nc1ccccc1C(F)(F)F)C(=O)C1CSC2(C)CCC(=O)N12 (stereo unspecified)	x	n	x	n	n	n
NS(=O)(=O)c1ccc(NC(=O)COc2cccc3ccccc23)cc1	x	n	x	n	n	n
Cc1cccc(/C(N)=N/OC(=O)c2cccc3ccccc23)c1	x	n	x	40	n	n
CCN(CC)CCCNC(=O)CNC(=S)N(CCCN1CCOCC1)Cc1cccs1	2.1	n	n	n	n	n
CC12CCC(=O)N1C(C(=O)Nc1nnc(SCc3ccccc3F)s1)CS2 (stereo unspecified)	x	n	x	n	n	n
COc1ccccc1N1CCN(C(=O)C2CCN(C(=O)c3ccc(C(C)(C)C)cc3)CC2)CC1	x	n	x	n	n	n
COc1ccc(NC(=O)c2cccc(N3C(=O)C4C5C=CC(C6CC56)C4C3=O)c2)cc1 (stereo unspecified)	x	n	x	n	n	n
